Data set [1] has as its target T1, Androgen receptor (Homo sapiens, UniProt P10275).
T1 sequence (P10275 whole entry): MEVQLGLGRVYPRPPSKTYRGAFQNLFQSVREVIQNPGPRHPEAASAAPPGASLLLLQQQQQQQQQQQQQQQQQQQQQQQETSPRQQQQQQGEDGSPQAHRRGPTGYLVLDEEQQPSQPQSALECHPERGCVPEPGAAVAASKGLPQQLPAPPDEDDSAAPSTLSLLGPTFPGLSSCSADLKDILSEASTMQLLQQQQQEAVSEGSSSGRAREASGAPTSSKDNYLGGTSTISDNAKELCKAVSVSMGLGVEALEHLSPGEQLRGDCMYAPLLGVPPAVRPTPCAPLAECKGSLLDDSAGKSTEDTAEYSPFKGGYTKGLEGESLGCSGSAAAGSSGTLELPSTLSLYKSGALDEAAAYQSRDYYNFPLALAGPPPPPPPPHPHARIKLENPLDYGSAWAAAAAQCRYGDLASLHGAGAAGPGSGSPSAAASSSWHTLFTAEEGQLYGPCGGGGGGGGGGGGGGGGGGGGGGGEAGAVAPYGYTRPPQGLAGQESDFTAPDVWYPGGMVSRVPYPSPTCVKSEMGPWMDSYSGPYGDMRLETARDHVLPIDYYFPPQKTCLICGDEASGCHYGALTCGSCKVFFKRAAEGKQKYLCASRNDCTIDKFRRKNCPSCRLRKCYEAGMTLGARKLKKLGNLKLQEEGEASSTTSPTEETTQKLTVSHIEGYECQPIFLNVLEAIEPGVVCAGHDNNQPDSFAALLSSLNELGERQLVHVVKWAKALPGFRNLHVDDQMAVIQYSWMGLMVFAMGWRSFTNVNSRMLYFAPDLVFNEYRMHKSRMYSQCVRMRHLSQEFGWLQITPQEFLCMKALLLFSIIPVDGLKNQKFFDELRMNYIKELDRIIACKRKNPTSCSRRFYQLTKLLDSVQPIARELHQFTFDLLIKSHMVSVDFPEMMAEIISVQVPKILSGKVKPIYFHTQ
The experiment in a line: Antagonist activity at androgen receptor (unknown origin).

Data set [2] has as its system LNCaP. The experiment in a line: Antiproliferative activity against human LNCAP cells after 3 days. The data set is classed as functional, cell-based. The settings on record: for pIC50: Homo sapiens, LNCaP, 72 h, read-out: IC50; for IC50: lncap. Put shortly: (§1)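 LNCaP cells seeded at 10,000 per well in RPMI 1640 with 10% charcoal-stripped serum and 1% AAS, then held 3 days at 37 °C. Medium was then replaced with serial compound dilutions, either without DHT (agonism mode) or with DHT (antagonism mode).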

Data set [3] has as its target T1, Androgen receptor. Nature of the data set: Partial agonist activity at androgen receptor (unknown origin). A digest of the protocol:
as §1

Data set [4] in a line: AUC (0 to infinity) in rat at 5 mg/kg, po. The data set is classed as ADME, organism-based. Details: dose 5 mg/kg, route oral, time infinity; call rule not given here. Particulars: in vivo. A digest of the protocol: (§2)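 Rats (n = 3) received a single 5 mg/kg oral dose in 0.5% HPMC. EDTA blood samples were taken at 15 and 30 min and at 1, 2, 4, 8 and 24 h. Plasma was obtained by centrifugation, mixed with acetonitrile:H2O (1:1 v/v) and precipitated with acetonitrile.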

The test system of data set [5] is Rattus norvegicus. Nature of the data set: Volume of distribution in rat at 5 mg/kg, po. The data set is classed as ADME, organism-based. The settings on record: in vivo. A digest of the protocol:
(§3)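 Rats (n = 3) were given a single 5 mg/kg oral dose in 0.5% HPMC. Blood was taken into EDTA tubes at 15 and 30 min and 1, 2, 4, 8 and 24 h. Plasma was obtained by centrifugation and proteins were precipitated with acetonitrile. Bioavailability was calculated against a 1 mg/kg iv dose.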

Data set [6] is described as follows: Tmax in rat at 1 mg/kg, iv. Type of data set: ADME, organism-based. The settings on record: in vivo. Put shortly:
(§4)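 Rats (n = 3) were given a single 1 mg/kg iv dose in 20% hydroxypropyl-β-cyclodextrin. Blood was taken into EDTA tubes at 5, 15 and 30 min and 1, 2, 4, 8 and 24 h. Plasma was obtained by centrifugation and proteins were precipitated with acetonitrile before analysis.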

Data set [7] relates to Rattus norvegicus. Nature of the data set: Volume of distribution at steady state in rat at 1 mg/kg, iv. The data set is classed as ADME, organism-based. Particulars: in vivo. A digest of the protocol:
as §4

The nature of data set [8]: MRT (last) in rat at 5 mg/kg, po. The data set is classed as ADME, organism-based. The settings on record: in vivo. A digest of the protocol:
as §3

Data set [9] in a line: Oral bioavailability in rat at 5 mg/kg. The data set is classed as ADME, organism-based. The settings on record: in vivo. Put shortly:
as §3

Data set [10] in a line: AUC (0 to time) in rat at 5 mg/kg, po. The data set is classed as ADME, organism-based. The settings on record: in vivo. A digest of the protocol: as §2
The nature of data set [11]: MRT (last) in rat at 1 mg/kg, iv. Particulars: in vivo. Type of data set: ADME, organism-based. Put shortly:
as §4

The nature of data set [12]: Half life in rat at 5 mg/kg, po. Type of data set: ADME, organism-based. Particulars: in vivo. A digest of the protocol:
as §3

The nature of data set [13]: Half life in rat at 1 mg/kg, iv. The data set is classed as ADME, organism-based. Particulars: in vivo. A digest of the protocol: as §4
A short description of data set [14]: Tmax in rat at 5 mg/kg, po. The data set is classed as ADME, organism-based. The settings on record: in vivo. A digest of the protocol: as §3
The test system of data set [15] is Rattus norvegicus. Nature of the data set: Volume of distribution at steady state in rat at 5 mg/kg, po. The data set is classed as ADME, organism-based. The settings on record: in vivo. Put shortly: as §3
The nature of data set [16]: AUC (0 to infinity) in rat at 1 mg/kg, iv. Type of data set: ADME, organism-based. Details: dose 1 mg/kg, route intravenous, time infinity. The settings on record: in vivo. A digest of the protocol:
(§5)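 Rats (n = 3) given a single 1 mg/kg iv dose in 20% HP-b-CD. Blood was drawn into EDTA tubes at 5, 15 and 30 min and at 1, 2, 4, 8 and 24 h. Plasma was separated by centrifugation, mixed with acetonitrile:H2O (1:1 v/v) and protein-precipitated with acetonitrile.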

A short description of data set [17]: Volume of distribution in rat at 1 mg/kg, iv. Type of data set: ADME, organism-based. Particulars: in vivo. Put shortly: as §4
Data set [18] relates to Rattus norvegicus. The experiment in a line: Clearance in rat at 1 mg/kg, iv. The data set is classed as ADME, organism-based. The settings on record: in vivo. Put shortly: as §4
The nature of data set [19]: Clearance in rat at 5 mg/kg, po. The data set is classed as ADME, organism-based. Particulars: in vivo. Put shortly:
as §3

A short description of data set [20]: MRT (INF) in rat at 5 mg/kg, po. The settings on record: in vivo. Type of data set: ADME, organism-based. Put shortly: as §3
In data set [21] the test system is Rattus norvegicus. Nature of the data set: MRT (INF) in rat at 1 mg/kg, iv. Particulars: in vivo. Type of data set: ADME, organism-based. Put shortly:
as §4

The nature of data set [22]: Cmax in rat at 5 mg/kg, po. The settings on record: in vivo. Also on record: dose 5 mg/kg, route oral. The data set is classed as ADME, organism-based. Put shortly:
as §3

Data set [23] is described as follows: Cmax in rat at 1 mg/kg, iv. The data set is classed as ADME, organism-based. Also on record: dose 1 mg/kg, route intravenous. The settings on record: in vivo. Put shortly:
as §4

The nature of data set [24]: AUC (0 to time) in rat at 1 mg/kg, iv. The settings on record: in vivo. Type of data set: ADME, organism-based. Put shortly:
as §5

Molecules are shown by their SMILES. pIC50, pKi: −log10 of the molar value. Bounds are passed on as bounds.

Regarding `CNC(=O)c1ccc(N2CCC(=O)N(c3ccc(C#N)c(C(F)(F)F)c3)C2=S)cc1F`, the pKi in data set [1] was 6.24. For the same molecule, in data set [2], the pIC50 is 5.52.
In the case of `CNC(=O)c1ccc(N2C(=S)N(c3ccc(C#N)c(C(F)(F)F)c3)C(=O)[C@@]23CCOC3)cc1F`, in data set [1], the pKi was 6.67. Also, the pIC50 in data set [2] is 5.70.
`CNC(=O)c1ccc(N2C(=S)N(c3ccc(C#N)c(C(F)(F)F)c3)C(=O)C2C)cc1F` (racemic) gave a pKi in data set [3] of 6.59. Further, the pIC50 in data set [2] was 6.02.
`CNC(=O)c1ccc(N2C(=S)N(c3ccc(C#N)c(C(F)(F)F)c3)C(=O)[C@]2(C)COC)cc1F`: the pKi in data set [1] was 6.10. For the same molecule, the pIC50 in data set [2] was 5.50.
In turn, `CNC(=O)c1ccc(N2C(=S)N(c3ccc(C#N)c(C(F)(F)F)c3)C(=O)C2(C)COC)cc1F` (racemic) gave a pKi in data set [1] of 7.17. Also, the pIC50 in data set [2] is 6.46.
Molecule `CNC(=O)c1ccc(N2C(=S)N(c3ccc(C#N)c(C(F)(F)F)c3)C(=O)[C@@H]2C)cc1F` showed a pKi in data set [3] of 7.02. The pIC50 in data set [2] is 6.40.
With `COC(=O)c1ccc(N2C(=S)N(c3ccc(C#N)c(C(F)(F)F)c3)C(=O)[C@]23CCOC3)cc1F`, the AUC(0-inf) in [4] worked out at 576 ng·h/mL; in data set [16] it was 712 ng·h/mL. Further, the Vd in data set [5] is 53 L/kg; in data set [17], 46 L/kg. Further, the Tmax was found to be 4.98 min in data set [6] and 1.67 h in data set [14]. In addition, the values for the Vdss in [7] and in data set [15] were 1.6 L/kg and 2 L/kg, respectively. Moreover, the MRT last is 4.6 h in [8] and 4.3 h in [11]. Moreover, the bioavailability in data set [9] came out at 19%. For the same molecule, the AUC is 570 ng·h/mL in data set [10] and 599 ng·h/mL in [24]. Further, the half-life in data set [12] was 4.3 h; in data set [13] it was 17.1 h. Moreover, in data set [18], the CL stood at 28.3 mL/min/kg. In addition, the pKi in [1] was 7.92. For the same molecule, the CL/F in data set [19] is 147 mL/min/kg. In data set [20], this molecule displayed an MRT inf of 5 h. The MRT in [21] was determined as 12.8 h. The Cmax in [22] came to 104 ng/mL; in [23] it was 518 ng/mL. Further, the pIC50 in [2] was 7.23.
For `CNC(=O)c1ccc(N2C(=S)N(c3cnc(C#N)c(C(F)(F)F)c3)C(=O)C23CCC3)cc1F` [APALUTAMIDE], in data set [2], the pIC50 was 6.76.
On to `CNC(=O)c1ccc(N2CC(=O)N(c3ccc(C#N)c(C(F)(F)F)c3)C2=S)cc1F`, for which, in [2], the pIC50 is less than 5.00.
On to `CNC(=O)c1ccc(N2C(=S)N(c3ccc(C#N)c(C(F)(F)F)c3)C(=O)C2(C)CC(=O)O)cc1F` (racemic), for which the Ki result in data set [1] was “Not Active”. Moreover, the IC50 entry in [2] was “Not Active”.
With `CNC(=O)c1ccc(N2C(=S)N(c3ccc(C#N)c(C(F)(F)F)c3)C(=O)C23CCOC3)cc1F` (racemic), the pKi in data set [1] was 7.47. For the same molecule, in data set [2], the pIC50 was 6.71.
On to `CNC(=O)c1ccc(N2C(=S)N(c3ccc(C#N)c(C(F)(F)F)c3)C(=O)C23CN(C(c2ccccc2)c2ccccc2)C3)cc1F`, for which the Ki entry in data set [1] is given as “Not Active”. Further, the IC50 entry in [2] is reported as “Not Active”.

Values taken from ChEMBL document CHEMBL3588823, “Design, synthesis and biological evaluation of novel 5-oxo-2-thioxoimidazolidine derivatives as potent androgen receptor antagonists” (Eur J Med Chem, 2015).
